# Paper PMC12169410 (Epilepsia, 2025)
# Where “and” joins values, the source holds several entries; their conditions need not be identical. Identical values can stand only once.
# Experiments:
# Type in all cases: in vivo
# [1] = system: CF‐1 mice, 6 Hz psychomotor seizure; assay: Mouse 6 Hz seizure test; settings: 1 mg/kg i.p., 0.25 h pretreatment
# CF‐1 mice = assay: Mouse fixed-speed rotarod test of minimal motor impairment; settings: 1 mg/kg i.p.
# How it was run: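 Mice were tested on a fixed-speed rotarod at 6 rpm immediately before 6 Hz stimulation at 32 or 44 mA. A mouse falling off 3 times within 1 min was scored impaired. The experimenter was blinded to treatment.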
# [2] = system: amygdala kindled Wistar rats; assay: Amygdala kindled rat seizure model; settings: 16 mg/kg orally, 60 min prior to stimulation
# How it was run: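 Male Wistar rats had electrodes implanted under isoflurane with carprofen (5 mg/kg s.c.). Each treatment ran over 2 days with a 2-day washout. Day 1: oral vehicle (0.5% methylcellulose), then stimulation 60 or 120 min later. […] Seizures were scored on the Racine scale (0–5), and amygdala and cortical EEG afterdischarge duration was analysed off-line. Statistics: Wilcoxon test (severity) and paired t test (afterdischarge) vs baseline.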
# [3] = system: Genetic Absence Epilepsy Rat from Strasbourg (GAERS); assay: GAERS model, spontaneous spike-and-wave discharges; settings: 3 mg/kg oral; discharges increased progressively afterwards
# How it was run: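 Adult male GAERS rats (4–8 months) had frontal and parietal cortical EEG recorded while freely moving. […] SWDs were counted over a 20-min baseline (−25 to −5 min) and in 20-min epochs from 10 to 130 min post-dose. Analysis: mixed-model repeated-measures ANOVA with Dunnett vs vehicle; ED50 from a variable-slope curve fit of overall rate as % baseline.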
smiles,measurement,setting,value
CN1C(=O)CN=C(c2ccccc2)c2cc(Cl)ccc21 [Diazepam],Seizure protection 32 mA (mice protected/tested),[1]; 32 mA,10/10
same,Seizure protection 44 mA (mice protected/tested),[1]; 44 mA,3 of 10 and 3/10
same,"Rotarod impairment (mice impaired/tested), 32 mA group",CF‐1 mice; immediately prior to 6 Hz 32 mA stimulation,0/10
same,"Rotarod impairment (mice impaired/tested), 44 mA group",CF‐1 mice; immediately prior to 6 Hz 44 mA stimulation,0/10
same,Change in mean afterdischarge duration in the amygdala vs baseline,[2],−69%
same,Change in mean afterdischarge duration in the cortex vs baseline,[2],−75%
same,Change in mean seizure severity score (Racine scale) vs baseline,[2],−3.7
same,Effect on SWDs in the first epoch (10–30 min),[3],rapid and almost complete elimination of SWDs
